rCAG binder-1: binders of r(CAG) RNA repeats, primary screen, biochemical, fluorescence | r(CAG) RNA repeat, TO-PRO-1 dye displacement fluorescence | inhibition, % at 3 µM | 1.3% of 370,000 active;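 active = inhibition above the plate cutoff, the mean of all test compounds on that plate plus 3 SD, cut at about 35% in these data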;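 note: higher means more dye released from RNA so lower well fluorescence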
SIAE primary: human SIAE inhibitors, primary screen, biochemical, fluorescence polarization, FP-Rh probe, 1536-well HTS. Sialate O-acetylesterase (Homo sapiens), Q9HAT2. SIAE FP-Rh probe binding. inhibition, % at 9.66 µM. 0.69% of 370,000 active. AID 1053197, 2014;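 active = inhibition above a cutoff: mean of compounds within the control limits plus 3 SD of those, cut at about 17% in these data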
Target sequence (Q9HAT2 whole entry, looked up): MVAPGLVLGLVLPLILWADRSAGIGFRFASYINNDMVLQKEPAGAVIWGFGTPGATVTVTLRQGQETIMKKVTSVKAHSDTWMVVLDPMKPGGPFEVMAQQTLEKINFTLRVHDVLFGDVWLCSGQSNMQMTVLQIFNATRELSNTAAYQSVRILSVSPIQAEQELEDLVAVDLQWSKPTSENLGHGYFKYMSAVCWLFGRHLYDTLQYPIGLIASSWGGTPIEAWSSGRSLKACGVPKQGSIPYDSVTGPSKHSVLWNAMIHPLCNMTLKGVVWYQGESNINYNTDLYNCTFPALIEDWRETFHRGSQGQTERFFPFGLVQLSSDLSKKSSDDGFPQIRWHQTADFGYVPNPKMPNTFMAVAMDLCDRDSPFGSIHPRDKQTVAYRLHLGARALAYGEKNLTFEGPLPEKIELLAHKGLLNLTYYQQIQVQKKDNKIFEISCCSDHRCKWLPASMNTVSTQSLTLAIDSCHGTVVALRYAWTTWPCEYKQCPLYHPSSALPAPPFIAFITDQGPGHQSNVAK
mABHD4 FP: ABHD4 inhibitors, primary screen, biochemical, fluorescence polarization, mouse | purified mABHD4, FP-Rh probe fluorescence polarization | inhibition, % at 8.92 µM | (Lyso)-N-acylphosphatidylethanolamine lipase (Mus musculus), Q8VD66 | 0.54% of 370,000 active;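 active = inhibition exceeding the mean over every tested compound plus 3 SD, cut at about 30% in these data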
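Assay system: wild-type mouse ABHD4 protein; compound: single nominal dose of 8.92 µM, 0.89% DMSO final; schedule: 45 min + 60 min at 25 °C; measured by: FP readout, ex 525 nm / em 598 nm; evaluation: % inhibition of FP-Rh probe binding versus controls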
TCR CD3 inh: inhibitors of human TCR-CD3 interaction, primary screen, biochemical, fluorescence, TAMRA-labeled TCR probe. T-cell receptor (TCR). inhibition, % at 9.4 µM. 0.37% of 360,000 active; in the data active = inhibition above about 19%;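 note: recombinant mutant TCR 2C K166C tagged with TAMRA read by polarization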
HTRA1 inh: HTRA1 serine protease inhibitors, primary screen, biochemical, fluorescence polarization, HTS | Q92743 | recombinant HTRA1, FP-rhodamine activity-based probe | inhibition, % at 5.96 µM | 0.5% of 340,000 active; in the data active = inhibition above about 36%
PRMT1 inh: PRMT1 methyltransferase inhibitors, primary screen, biochemical, fluorescence polarization; recombinant PRMT1, activity-based probe fluorescence polarization; inhibition, % at 2.79 µM; 1.3% of 370,000 active; AID 652257, 2013;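 active = inhibition above about 21% made by adding two undisclosed values, limit read from the data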
rCAG binder conf: small molecules binding CAG repeat RNA – biochemical, fluorescence, confirmation; shares compounds with rCAG binder-1; r(CAG) RNA repeat, TO-PRO-1 dye displacement fluorescence; inhibition, % at 3 µM; 70% of 4,300 active; AID 652065, 2013;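 active = inhibition above a per-plate cutoff, the mean inhibition of sample wells plus 3 SD, cut at about 35% in these data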;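 note: loss of TO-PRO-1 fluorescence as compound displaces dye from 1x1 AA loop RNA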
dCAG dye counter: displacement of TO-PRO-1 from CAG DNA duplex, counter-screen for rCAG RNA repeat binder project, biochemical, fluorescence, TO-PRO-1 dye, d(CAG) DNA oligo. shares compounds with rCAG binder-1. d(CAG) DNA oligo TO-PRO-1 dye displacement. inhibition, % at 3 µM. 94% of 4,300 active. AID 652068, 2013;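 active = inhibition above its plate's cutoff, the mean test-well inhibition plus 3 SD, cut at about 4.8% in these data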;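 note: hits displace the dye from DNA and so lower well fluorescence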
dCAG dye DR: inhibitors of DNA CAG/GTC TO-PRO-1 complex, dose response, counter-screen for rCAG RNA repeat binder project, biochemical, fluorescence, TO-PRO-1 dye. 20% of 250 active. IC50, µM. DNA CAG/GTC duplex TO-PRO-1 dye displacement fluorescence. shares compounds with rCAG binder-1. AID 686960, 2013; in the data active = IC50 below about 10 µM
dCAG TOPRO ctr: TO-PRO-1 dye complex inhibitors on d(CAG) DNA, dose response, counter-screen, biochemical, fluorescence, late stage. shares compounds with rCAG binder-1. d(CAG) DNA duplex TO-PRO-1 dye displacement. IC50, µM. 80% of 30 active
rCAG binder-2: molecules binding r(CAG) RNA repeats, late stage dose response, late-stage follow-up, biochemical, fluorescence, dose response, powder samples | shares compounds with rCAG binder-1 | r(CAG) RNA TO-PRO-1 dye displacement | IC50, µM | 100% of 30 active
Each line names hits and unclear results; the compound was inactive in the other large screens (follow-up assays come after a bar, where shown). In the library only some 3.5% were active in any assay of this set; here they are far more common. Unless noted, the rule behind the calls is not given here.

Cc1cc(N/C=C/C(=O)c2cccc3ccccc23)no1	none
O=C(Nc1cccc(C(F)(F)F)c1)C(Sc1n[nH]c(=O)[nH]c1=O)c1ccccc1 (stereo unspecified)	rCAG binder-1 39 | rCAG binder conf 38 | dCAG dye counter 12
CCCCOc1ccc(Nc2cc(Cl)ccc2C(=O)O)cn1	rCAG binder-1 70 | rCAG binder conf 64 | dCAG dye counter 16
COc1ccc(Br)cc1/C=c1\sc2nc(-c3ccco3)nn2c1=O	rCAG binder-1 46 | rCAG binder conf 42 | dCAG dye counter 21
O=C(O)c1ccc(CNS(=O)(=O)c2ccc(Oc3ccccc3Cl)cc2)cc1	rCAG binder-1 38.7 | rCAG binder conf inactive | dCAG dye counter 6.6
COC(=O)[C@]1(C)CN(C(=O)OC(C)(C)C)C2=C1C(=O)C[C@@](C)(C(=O)OC(C)(C)C)C2	none (no result: TCR CD3 inh, HTRA1 inh)
O=C(CSc1nc2sc3c(c2c(=O)n1-c1ccc(Cl)cc1)CCC3)Nc1ccc(C(=O)O)cc1	rCAG binder-1 58 (no result: TCR CD3 inh, HTRA1 inh) | rCAG binder conf 52 | dCAG dye counter 22
Cc1ccc2nc(-c3ccc(NC(=O)CSc4nnc(-c5cc(-c6ccc(F)cc6)n[nH]5)n4N)cc3)sc2c1	none (no result: TCR CD3 inh, HTRA1 inh)
COc1ccc(C(=O)C2(C(=O)Nc3cc(C)cc(C)c3)CC(c3ccccc3C(F)(F)F)=NO2)cc1 (stereo unspecified)	none (no result: TCR CD3 inh, HTRA1 inh)
COc1cc(-n2c(C)nc3cc(C(=O)N4CCCC4)ccc32)cc(OC)c1OC	none (no result: TCR CD3 inh, HTRA1 inh)
CC(=O)NC(Cc1ccccc1)P(=O)(O)O (stereo unspecified)	none (no result: TCR CD3 inh, HTRA1 inh)
C=CCN1[C@@H](C)COc2cccc(N3CCCC3)c2S1(=O)=O	none (no result: TCR CD3 inh, HTRA1 inh)
O=S(=O)(N/N=C\c1cn(-c2ccccc2)nc1-c1ccccc1)c1ccccc1	rCAG binder-1 35 | rCAG binder conf 44 | dCAG dye counter 13
O=S(=O)(Nc1nc2ccccc2nc1Nc1ccc2c(c1)OCCO2)c1cccs1	rCAG binder-1 90.9 | rCAG binder conf 82.7 | dCAG dye counter 51.1
C#CCNC(=O)C[C@H]1C[C@@]2(C(=O)OC)C(=C[C@H](COCc3ccccc3)O[C@@H]2C)N(CCCCCCCC)C1=O	none (no result: TCR CD3 inh, HTRA1 inh)
C=CCN1[C@H](C#N)[C@@H](c2ccc(C#Cc3cccnc3)cc2)[C@H]1CO	none (no result: TCR CD3 inh, HTRA1 inh)
O=C(N[C@@H]1C[C@@H]2O[C@@H](CO)CC[C@@H]2O[C@@H]1CCc1ccc(-c2ccccc2)cc1)c1cnccn1	none (no result: TCR CD3 inh, HTRA1 inh)
S=c1[nH]c(-c2ccccc2)cn1/N=C/c1ccccc1Br	none
Cc1ccc(NC(=O)CN2C(=O)CCSc3ccccc32)cc1C	none (no result: TCR CD3 inh, HTRA1 inh)
S=C(NNC(=S)Nc1ccc(Cl)cc1)NNc1ccccc1	none
CCOc1ccc(NC(=S)NNC(=S)Nc2cccc(C(F)(F)F)c2)cc1	rCAG binder-1 38 | rCAG binder conf 55 | dCAG dye counter 22
Cc1cc(O)c(C(C)C)cc1N=Nc1ccccc1C(=O)O	none
CC(C)(C)c1ccc(CC(=O)N2CCC2(C)C(=O)NS(=O)(=O)c2ccc(F)cc2F)cc1 (stereo unspecified)	rCAG binder-1 41.4 (no result: HTRA1 inh) | rCAG binder conf inactive | dCAG dye counter 6.1
O=C(O)COc1ccccc1/C=C1\SC(=S)N(NC(=O)c2ccccc2O)C1=O	rCAG binder-1 60.8 | rCAG binder conf 42.4 | dCAG dye counter 10.4
O=C(O)CN1C(=O)/C(=C\c2ccccc2OCc2ccc(Cl)cc2)SC1=S	rCAG binder-1 73.8 | rCAG binder conf 84.2 | dCAG dye counter 47.0
CCN(C(=O)CSc1nnc(-c2cccc(F)c2)n1N)c1c(N)n(Cc2ccccc2)c(=O)[nH]c1=O	none
CCOc1ccc(-c2csc(NC(=O)CSCC(=O)O)n2)c2ccccc12	rCAG binder-1 63 | rCAG binder conf 70 | dCAG dye counter 25 | dCAG dye DR inactive | dCAG TOPRO ctr 5.5 | rCAG binder-2 1.7
Cc1[nH]n(-c2ccccc2)c(=O)c1N=Nc1c(O)cc(S(=O)(=O)N(C)C)c2ccccc12	rCAG binder-1 41.7 | rCAG binder conf 89.0 | dCAG dye counter 66.9
O=C(CN1CCCCCC1)NC(c1ccccc1)c1ccccc1	none
O=C(NNC(=S)Nc1cccc(C(F)(F)F)c1)c1ccc(Cl)cc1Cl	rCAG binder-1 62 | rCAG binder conf 59 | dCAG dye counter 21
Cc1ccccc1S(=O)(=O)Nc1ncnc2scc(-c3ccccc3)c12	rCAG binder-1 55 | rCAG binder conf 50 | dCAG dye counter 16
Cn1cc(C2(c3c[nH]c4ccccc34)CCN(C(=O)OC(C)(C)C)CC2)c2ccccc21	none (no result: TCR CD3 inh, HTRA1 inh)
C=CC1=C(C(=O)O)N2C(=O)C(NC(=O)Cc3ccccc3)C2SC1 (stereo unspecified)	none
CC(C)(C)NC(=O)[C@H](c1cccnc1)N(C(=O)c1ccco1)c1ccc(C(C)(C)C)cc1	none (no result: rCAG binder-1, TCR CD3 inh, HTRA1 inh)
CCC[C@H]1[C@@H](NS(=O)(=O)c2ccccc2[N+](=O)[O-])CC[C@@]23CCCN2C(=O)CCC[C@@H]13	none (no result: rCAG binder-1, TCR CD3 inh, HTRA1 inh)
COc1ccc(-c2nn(-c3ccccc3)cc2/C=C/C(=O)O)cc1[N+](=O)[O-]	rCAG binder-1 56.0 | rCAG binder conf 48.2 | dCAG dye counter 11.7
O=C(COc1ccc2c(-c3ccccc3)cc(=O)oc2c1)NC(Cc1c[nH]c2ccccc12)C(=O)O (stereo unspecified)	rCAG binder-1 54 | rCAG binder conf 49 | dCAG dye counter 12

Bioassay records as filed in PubChem.
